Laboratory results as given in ChEMBL document CHEMBL1131058, “Studies on quinazolines and 1,2,4-benzothiadiazine 1,1-dioxides. 8.1, 2 synthesis and pharmacological evaluation of tricyclic fused quinazolines and 1,2,4-benzothiadiazine 1,1-dioxides as potential alpha1-adrenoceptor antagonists” (J Med Chem, 1998).

Legend:
[1] = biological target: T1, Adrenergic receptor alpha-2 (Rattus norvegicus, UniProt P22086+P19328+P22909); assay: Displacement of clonidine from Alpha-2 adrenergic receptor in rat brain cortex; type: tissue-based
T1 sequence (P22086 whole entry): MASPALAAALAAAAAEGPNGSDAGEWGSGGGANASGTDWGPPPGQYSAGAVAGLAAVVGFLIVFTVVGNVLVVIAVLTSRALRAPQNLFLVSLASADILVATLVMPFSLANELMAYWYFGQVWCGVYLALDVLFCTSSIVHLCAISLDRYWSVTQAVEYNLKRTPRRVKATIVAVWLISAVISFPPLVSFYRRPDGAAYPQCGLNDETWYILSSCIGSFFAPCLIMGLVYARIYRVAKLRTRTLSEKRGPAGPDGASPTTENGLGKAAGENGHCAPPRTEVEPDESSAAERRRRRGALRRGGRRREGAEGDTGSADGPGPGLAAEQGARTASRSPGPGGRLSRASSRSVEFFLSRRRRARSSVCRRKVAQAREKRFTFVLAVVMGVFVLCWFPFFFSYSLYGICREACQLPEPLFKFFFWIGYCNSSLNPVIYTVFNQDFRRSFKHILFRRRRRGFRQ
T1 sequence (P19328 whole entry): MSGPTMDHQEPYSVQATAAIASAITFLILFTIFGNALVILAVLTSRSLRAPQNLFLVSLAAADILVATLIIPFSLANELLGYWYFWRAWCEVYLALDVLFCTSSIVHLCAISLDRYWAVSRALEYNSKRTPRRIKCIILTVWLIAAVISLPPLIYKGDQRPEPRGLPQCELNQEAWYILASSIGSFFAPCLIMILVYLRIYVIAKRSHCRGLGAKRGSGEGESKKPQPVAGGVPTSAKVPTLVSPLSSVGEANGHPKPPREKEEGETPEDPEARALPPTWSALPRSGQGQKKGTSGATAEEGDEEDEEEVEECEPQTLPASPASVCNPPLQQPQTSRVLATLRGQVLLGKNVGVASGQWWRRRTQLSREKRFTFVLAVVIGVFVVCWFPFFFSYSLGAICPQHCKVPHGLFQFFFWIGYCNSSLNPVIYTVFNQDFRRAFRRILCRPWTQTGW
T1 sequence (P22909 whole entry): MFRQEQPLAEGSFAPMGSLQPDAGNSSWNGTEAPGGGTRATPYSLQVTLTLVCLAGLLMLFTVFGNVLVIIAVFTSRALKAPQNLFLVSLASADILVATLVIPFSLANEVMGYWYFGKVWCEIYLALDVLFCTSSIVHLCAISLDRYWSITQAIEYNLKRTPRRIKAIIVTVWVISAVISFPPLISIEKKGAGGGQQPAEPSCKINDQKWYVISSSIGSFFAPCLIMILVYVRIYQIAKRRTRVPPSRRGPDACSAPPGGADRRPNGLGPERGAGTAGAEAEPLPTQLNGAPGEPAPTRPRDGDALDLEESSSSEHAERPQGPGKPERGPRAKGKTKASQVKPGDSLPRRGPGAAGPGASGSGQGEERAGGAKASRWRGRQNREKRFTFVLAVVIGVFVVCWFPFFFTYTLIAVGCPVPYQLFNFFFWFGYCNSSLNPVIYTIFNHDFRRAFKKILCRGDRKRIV
How it was run: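 α2 competition binding run in triplicate with 1 nM [³H]clonidine plus 10 mM MgCl₂ in Tris pH 7.4, 30 min at room temperature. Test compounds at 1-100 µM. Nonspecific binding defined with 10 µM clonidine. Membranes collected on GF/B filters and washed twice with cold Tris. Protein 300-400 µg per assay. Ki given as mean ± SEM of 3-6 experiments.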

[2] = biological target: Sodium channel alpha subunits; brain (Types I, II, III) (Rattus norvegicus, UniProt P04775+P04774+P08104); assay: Displacement of [3H]batrachotoxin from rat brain sodium channel; type: tissue-based
How it was run: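 Radioligand competition binding was done by an outside contract lab (Pan Lab). Inhibition constants (Ki) were derived from displacement of the stated tritiated ligand. Each compound was tested at 10 µM. Where inhibition at that concentration stayed below 50%, no Ki was reported.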

Row | SMILES | Ki [1] [µM] | Ki [2] [µM]
1 | Oc1nc2ccccc2c2ncc(CN3CCN(c4ccccc4Cl)CC3)n12 | 2.72 | 2.46
2 | COc1ccccc1N1CCN(Cc2cn3c(O)nc4ccccc4c3n2)CC1 | 6.76 | 4.81
3 | COc1ccccc1N1CCN(Cc2cnc3c4ccccc4nc(O)n23)CC1 | 7.83 | 5.38
4 | COc1ccccc1N1CCN(CC2CN=C3c4ccccc4N=C(SC)N32)CC1 (configuration not stated) |  | 0.404
